Published values of several laboratories.
Target: Misshapen-like kinase 1 (MINK1, Homo sapiens, UniProt Q8N4C8)

Structure (SMILES) | effect on | mode | technique | tested at | measurement | value
CO[C@@H](C)c1c(Nc2ccc([C@H](N(C)C(=O)C3CCS(=O)(=O)CC3)C(F)(F)F)cc2)cnc2cc(Cl)nn12 | cell-free assay | – | competition with immobilised ligand | 1 µM | remaining binding | 100%
Cc1cc(NC(=O)c2cccc3cc(-c4cccc5[nH]nc(N)c45)ccc23)ccc1F | enzyme activity | inhibitor | – | 0.1 µM | activity vs control | 110%
Nc1ncnc2occ(-c3ccc(NC(=O)Nc4cc(C(F)(F)F)ccc4F)cc3)c12 | cell-free assay | inhibitor | – | 20 µM | remaining signal | 1.5%
FC(F)(F)Oc1cccc(-c2cnc3ccc(-c4ccncc4)nn23)c1 | enzyme activity | inhibitor | radiometric | 5 µM | activity vs control | 63%
COc1ccc(COc2ccc(Cc3cnc(N)nc3N)cc2OC)cc1 | cell-free assay | – | – | 0.5 µM | remaining signal | 86.5%
O=C(Nc1cnn(-c2csc(C(=O)NC3COC3)c2)c1)Nc1c(F)cccc1Cl | enzyme activity | inhibitor | – | 5 µM | remaining activity | 62.2%
N#CCCc1ccc2c(c1)-c1[nH]c3ccc([N+](=O)[O-])cc3c1CC(=O)N2 | cell-free assay | – | – | 0.5 µM | remaining signal | 29.9%
COc1cc(-c2cn(C3CCc4c(F)cccc4N(CC(F)(F)F)C3=O)nn2)ccc1-n1cnc(C)c1 (stereo not shown) | cell-free assay | – | competition with immobilised ligand | 1 µM | remaining binding | 84%
COc1cc(-c2cc(-c3ccc(N4CCNCC4)cc3)cnc2N)cc(OC)c1OC | enzyme activity | inhibitor | – | 1 µM | inhibition | 89%
CN(C)C1CCN(CC#Cc2nn(C3CCCC3)c3nc(NCc4ccccc4)ncc23)C1 (stereo not shown) | enzyme activity | inhibitor | FRET | 1 µM | inhibition | 17%
Oc1cccc(-c2nc(N3CCOCC3)c3oc4ncccc4c3n2)c1 | enzyme activity | inhibitor | – | 10 µM | remaining activity | 116%
COc1cc(Cl)c(C(=O)N[C@@H](CN[C@H]2CC[C@@H](N)CC2)Cc2ccc(C#N)cc2)cc1-c1ccc(CN[C@H](C)c2ccc(C)cc2)o1 | enzyme activity | inhibitor | – | 1 µM | remaining activity | 94%
COc1cc(Nc2cnc(C#N)c(O[C@H](C)CN(C)C)n2)ncc1-c1cnn(C)c1 | enzyme activity | inhibitor | radiometric | 10 µM | remaining activity | 67%
O=C(NCc1ncc(C(F)(F)F)cc1Cl)c1ccc2c(c1)C1(CCS(=O)(=O)CC1)[C@@H](C1CC1)N2S(=O)(=O)c1ccc(F)cc1 | cell-free assay | – | competition with immobilised ligand | 1 µM | remaining binding | 85%
CC(C)(C)c1nc2c(s1)c1nc(N)ncc1c1ccc(NS(=O)(=O)c3c(F)cccc3F)c(F)c12 | enzyme activity | inhibitor | radiometric | 1 µM | remaining activity | 90%
C[C@H](c1ccnc(Nc2nc3ccc(-c4cc(N(C)C)ncn4)cc3[nH]2)c1)N1CCN(C(=O)CC(F)(F)F)CC1 | cell-free assay | – | competition with immobilised ligand | 0.1 µM | remaining binding | 94%

Structure (SMILES) | effect on | mode | technique | tested at | measurement | value
CCN(CC)CCNC(=O)c1c(C)[nH]c(/C=C2\C(=O)Nc3ccc(F)cc32)c1C | enzyme activity | inhibitor | – | 0.3 µM | inhibition | 48%
Cc1sc(C(=O)NC2COC2)cc1-n1cc(NC(=O)Nc2c(F)cccc2Cl)cn1 | enzyme activity | inhibitor | – | 10 µM | remaining activity | 102%
Cc1ccc(Nc2nccc(N(C)c3ccc4c(C)n(C)nc4c3)n2)cc1S(N)(=O)=O | enzyme activity | inhibitor | – | 10 µM | inhibition | 80%
O=C(N1CCS(=O)(=O)CC1)N1C[C@H](c2ccc(OC(F)(F)F)cc2)C[C@H](c2nc(C3CC3)no2)C1 | cell-free assay | – | competition with immobilised ligand | 1 µM | remaining binding | 99%
COc1cc2ncnc(Nc3ccc(Oc4ccccc4)cc3C)c2cc1OC | enzyme activity | inhibitor | – | 1 µM | inhibition | 7%
Cc1ccc(C(=O)Nc2ccc(CN3CCN(C)CC3)c(C(F)(F)F)c2)cc1C#Cc1cnc2cccnn12 | enzyme activity | inhibitor | – | 23.5 nM | remaining activity | 45%
Cc1nc(C2CCN(C(=O)c3ccc(OC(F)(F)F)cc3N)CC2)c2ncc(N3CCN(C)CC3)cc2n1 | cell-free assay | – | competition with immobilised ligand | 1 µM | remaining binding | 93%
CCCOc1ccc(OC)c(F)c1C(=O)c1ccc(C(=O)N[C@@H]2CNC[C@H]2NC(=O)c2ccc3[nH]ncc3c2)cc1 | enzyme activity | inhibitor | – | 10 µM | remaining activity | 96%
Cc1cnc(NC2CCOCC2)nc1-n1cnc(C(=O)NC(CN)c2cc(F)cc(Cl)c2)c1 (stereo not shown) | enzyme activity | inhibitor | radiometric | 1 µM | remaining activity | 103%
N#CC1(c2ccccn2)CCN(Cc2cc(C(=O)N3CCCC3)c(=O)n3ccccc23)CC1 | cell-free assay | – | competition with immobilised ligand | 1 µM | remaining binding | 89%
CS(=O)(=O)CCNCc1ccc(-c2ccc3ncnc(Nc4ccc(OCc5cccc(F)c5)c(Cl)c4)c3c2)o1 | cell-free assay | – | – | 0.5 µM | remaining signal | 111%
C=CC(=O)Nc1cc(Nc2nccc(Nc3cc(Cl)c(F)cc3C(C)(C)O)n2)c(OC)cc1N1CC[C@@H](N(C)C)C1 | enzyme activity | inhibitor | – | 1 µM | inhibition | -3%
CN1CC(Oc2cnc(C#N)cc2-c2ccn3nc(NC(=O)C4CC4)cc3c2)C1 | enzyme activity | inhibitor | – | 1 µM | inhibition | 13%
CNC(=O)c1ccc(Nc2ncc(C(F)(F)F)c(NCc3nccnc3N(C)S(C)(=O)=O)n2)cc1 | cell-free assay | – | competition with immobilised ligand | 0.1 µM | remaining binding | 44%
CNC(=O)c1cc(Oc2ccc(NC(=O)Nc3ccc(Cl)c(C(F)(F)F)c3)cc2)ccn1 | enzyme activity | inhibitor | – | 10 µM | inhibition | 75%
